Results: publication PMC4059272 (Journal of Medicinal Chemistry, 2014)

Columns and labels:
prolactin gene (Prl) = assay: RT-PCR of prolactin; format: cell-based, rat; conditions: GH3 cells, top concentration of 10^–6 M, with 1 nM E2
pS2 gene = assay: RT-PCR of estrogen-responsive gene pS2 in MCF-7:WS8 cells; format: cell-based, human; conditions: MCF-7:WS8, 48 h; E2 at 10^–10 M, other compounds at 10^–6 M
How it was run: (§1)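 MCF-7:WS8 cells kept in phenol-red RPMI 1640 with 10% FBS, glutamine, nonessential amino acids and 6 ng/mL insulin at 37 °C, 5% CO2. Cells were estrogen-starved 3 days, seeded at 300 000 cells/well the day before, and treated 48 h. RNA was taken in Trizol and run as SYBR green real-time PCR with 36B4 as reference.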

GREB1 gene = assay: RT-PCR of estrogen-responsive gene GREB1 in MCF-7:WS8 cells; format: cell-based, human; conditions: MCF-7:WS8, 48 h; E2 at 10^–10 M, other compounds at 10^–6 M
How it was run: as §1

MCF-7:WS8 cells [1] = assay: DNA quantification growth assay, compounds alone; format: cell-based, human; conditions: for estrogenic properties on cell growth: MCF-7:WS8, compounds alone, concentration range 10^–12–10^–6 M
PgR gene = assay: RT-PCR of estrogen-responsive gene PgR in MCF-7:WS8 cells; format: cell-based, human; conditions: MCF-7:WS8, 48 h; E2 at 10^–10 M, other compounds at 10^–6 M
How it was run: as §1

MCF-7:WS8 cells [2] = assay: DNA based growth assay, combination treatments with 10^–10 M E2; format: cell-based, human; conditions: for inhibition of 10^–10 M E2-induced growth: MCF-7:WS8, at 10^–6 M
ERα = target: T1, ERα (Homo sapiens, UniProt P03372); assay: Immunoblotting of ERα protein levels in MCF-7:WS8 cells; format: cell-based; conditions: for regulation of ERα protein levels: MCF-7:WS8, 24 h treatment
T1 sequence (P03372 1-595): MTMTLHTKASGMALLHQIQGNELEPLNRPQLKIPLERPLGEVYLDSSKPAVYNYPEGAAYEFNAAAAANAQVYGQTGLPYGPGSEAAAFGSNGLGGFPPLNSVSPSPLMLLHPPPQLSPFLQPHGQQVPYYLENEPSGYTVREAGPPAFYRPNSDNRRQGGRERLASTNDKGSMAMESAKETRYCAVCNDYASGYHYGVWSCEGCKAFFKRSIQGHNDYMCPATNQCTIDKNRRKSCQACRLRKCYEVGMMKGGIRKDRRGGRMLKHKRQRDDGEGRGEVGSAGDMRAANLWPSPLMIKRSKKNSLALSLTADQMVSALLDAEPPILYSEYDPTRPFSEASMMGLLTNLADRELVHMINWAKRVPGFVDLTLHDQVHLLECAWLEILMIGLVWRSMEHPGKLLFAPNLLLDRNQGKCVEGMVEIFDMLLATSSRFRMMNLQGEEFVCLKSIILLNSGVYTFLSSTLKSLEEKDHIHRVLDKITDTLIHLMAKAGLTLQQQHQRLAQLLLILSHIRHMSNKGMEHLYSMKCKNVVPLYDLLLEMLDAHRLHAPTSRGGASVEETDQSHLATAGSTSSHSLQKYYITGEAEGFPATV

Row | regulation of ERα protein levels (ERα) | reduction (down-regulation) of ERα level by densitometry (ERα; MCF-7:WS8, 24 h, E2 at 1 nM) | SMILES | inhibition of 1 nM E2-induced Prl gene up-regulation (prolactin gene (Prl)) | effect on pS2 mRNA expression (pS2 gene) | effect on GREB1 mRNA expression (GREB1 gene) | estrogenic properties on cell growth (MCF-7:WS8 cells [1]) | effect on PgR mRNA expression (PgR gene) | inhibition of E2-stimulated cell growth at top concentration (MCF-7:WS8 cells [2]; MCF-7:WS8, 10^–6 M compound with 10^–10 M E2) | partial agonist growth level, % max of E2 curve (MCF-7:WS8 cells [1]; MCF-7:WS8, over the range 10^–12–10^–9 M) | inhibition of 10^–10 M E2-induced growth (MCF-7:WS8 cells [2])
1 |  |  | CCOc1ccc2c(c1)CCCC(c1ccccc1)=C2c1ccc(OCCN(C)C)cc1 [ZFR4OHT] | completely inhibit | no significant effect | no significant effect | no estrogenic properties |  |  |  | 
2 |  |  | CNCCOc1ccc2c(c1)CCCC(c1ccccc1)=C2c1ccc(O)cc1 [EFREndox, 4-(3-(2-(Methylamino)ethoxy)-8-phenyl-6,7-dihydro-5H-benzocyclohepten-9-yl)phenol] |  | induce expression | induce expression |  | induce expression | about 10% |  | 
3 | up-regulated the protein levels |  | CCC(=C(c1ccc(O)cc1)c1ccc(O)cc1)c1ccccc1 [BPTPE] |  | partial estrogenic effect | partial estrogenic effect |  | partial estrogenic effect |  | 50% | 
4 |  | more than 90% | C[C@]12CC[C@@H]3c4ccc(O)cc4C[C@@H](CCCCCCCCC[S+]([O-])CCCC(F)(F)C(F)(F)F)[C@H]3[C@@H]1CC[C@@H]2O (stereo partly drawn) [Fulvestrant] |  |  |  |  |  |  |  | 
5 |  |  | CN(C)CCOc1ccc2c(c1)CCCC(c1ccccc1)=C2c1ccc(O)cc1 [EFR4OHT] |  | induce expression | induce expression |  | induce expression |  |  | 
6 |  |  | CCC(=C(c1ccc(O)cc1)c1ccc(OCCN(C)C)cc1)c1ccccc1 [4OHT, 4-hydroxytamoxifen] | completely inhibit | no significant effect | no significant effect | no estrogenic properties |  |  |  | completely
7 | up-regulated the protein levels |  | CCC(=C(c1ccc(O)cc1)c1ccc(O)cc1)c1ccc(O)cc1 [3OHTPE] |  | partial estrogenic effect | partial estrogenic effect |  | partial estrogenic effect |  |  | 
8 |  |  | C[C@]12CC[C@@H]3c4ccc(O)cc4CC[C@H]3[C@@H]1CC[C@@H]2O [E2, 17β-estradiol] |  | induced expression | induced expression |  | induced expression |  |  | 
9 |  |  | CNCCOc1ccc(C2=C(c3ccccc3)CCCc3cc(O)ccc32)cc1 [ZFREndox, 9-(4-(2-(Methylamino)ethoxy)phenyl)-8-phenyl-6,7-dihydro-5H-benzocyclohepten-3-ol] | completely inhibit | no significant effect | no significant effect | no estrogenic properties |  |  |  | 
10 | up-regulation |  | CC/C(=C(\c1ccc(O)cc1)c1ccc(OCCNC)cc1)c1ccccc1 [Endoxifen, 4-hydroxy-N-desmethyltamoxifen] |  |  |  | no estrogenic properties |  |  |  | completely
